Test results as given in PMC3288198 (ACS Chemical Biology, 2011).
Like-named read-outs stand apart in the source and are kept apart here.

Legend:
HDAC8 = target: T1, HDAC8 (Homo sapiens, UniProt Q9BY41); test: HDAC deacetylase homogenous fluorescence assay, HDAC8; format: biochemical
T1 sequence (Q9BY41 1-377): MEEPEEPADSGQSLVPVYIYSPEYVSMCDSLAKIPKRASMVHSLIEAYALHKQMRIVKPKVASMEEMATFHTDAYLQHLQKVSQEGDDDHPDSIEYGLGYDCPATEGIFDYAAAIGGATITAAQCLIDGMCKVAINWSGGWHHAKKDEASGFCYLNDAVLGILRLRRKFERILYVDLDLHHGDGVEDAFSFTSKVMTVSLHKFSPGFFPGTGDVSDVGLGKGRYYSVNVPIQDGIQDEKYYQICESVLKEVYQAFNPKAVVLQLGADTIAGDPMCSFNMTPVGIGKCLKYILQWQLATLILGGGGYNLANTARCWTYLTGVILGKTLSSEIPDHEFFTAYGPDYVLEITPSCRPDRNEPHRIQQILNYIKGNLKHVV
Outline: (§1)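 Recombinant human enzyme (HDAC5, 8, 9 baculovirus-expressed) incubated with serially diluted test compound over a 12-point titration. Substrate: trifluoroacetylated AMC-K(TFA)GL. Peptidase development releases MCA, read at ex 355/em 460 nm. Activity normalised to plate controls. IC50 and SD by non-linear regression; Ki by Cheng-Prusoff, Ki = IC50/(1+[S]/Km).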

HDAC10 = target: T2, HDAC10 (Homo sapiens, UniProt Q969S8); test: HDAC deacetylase homogenous fluorescence assay, HDAC10; format: biochemical
T2 sequence (Q969S8 1-669): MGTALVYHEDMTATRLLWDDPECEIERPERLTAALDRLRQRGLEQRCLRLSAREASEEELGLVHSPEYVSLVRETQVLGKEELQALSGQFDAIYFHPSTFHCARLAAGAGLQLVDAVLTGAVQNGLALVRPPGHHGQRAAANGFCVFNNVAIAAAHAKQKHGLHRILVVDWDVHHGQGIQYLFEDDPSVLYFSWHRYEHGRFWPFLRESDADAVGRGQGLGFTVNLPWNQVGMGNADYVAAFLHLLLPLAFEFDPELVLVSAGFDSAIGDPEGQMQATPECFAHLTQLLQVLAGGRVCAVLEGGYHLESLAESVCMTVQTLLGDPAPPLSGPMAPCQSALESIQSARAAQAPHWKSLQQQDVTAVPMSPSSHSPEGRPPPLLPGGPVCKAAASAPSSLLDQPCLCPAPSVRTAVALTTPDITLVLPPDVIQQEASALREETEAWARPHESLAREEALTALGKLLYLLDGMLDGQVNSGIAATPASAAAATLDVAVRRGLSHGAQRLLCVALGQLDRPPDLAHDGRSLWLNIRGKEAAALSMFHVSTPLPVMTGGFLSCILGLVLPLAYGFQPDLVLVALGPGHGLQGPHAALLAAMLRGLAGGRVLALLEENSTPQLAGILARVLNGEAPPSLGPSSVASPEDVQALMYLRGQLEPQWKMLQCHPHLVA
Outline: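 Baculovirus-expressed recombinant human enzyme (HDAC3 as HDAC3/N-CoR2 complex) incubated with serially diluted test compound over a 12-point titration. Substrate: acetylated AMC-K(Ac)GL. Deacetylated product cleaved by lysine peptidase to free MCA, read at ex 355/em 460 nm. Data normalised to control plate by plate. IC50 and SD from non-linear regression; Ki via Cheng-Prusoff, Ki = IC50/(1+[S]/Km).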

HDAC9 = HDAC9 (Homo sapiens, UniProt Q9UKV0); test: HDAC deacetylase homogenous fluorescence assay, HDAC9; format: biochemical
Outline: as §1

HDAC5 = HDAC5 (Homo sapiens, UniProt Q9UQL6); test: HDAC deacetylase homogenous fluorescence assay, HDAC5; format: biochemical
Outline: as §1

acetylated tubulin = test: Western blot of acetylated tubulin in MV4-11 cells; format: cell-based, human
Outline: (§2)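 MV4-11 cells (10% heat-inactivated FBS, 37°C, 5% CO2) treated with test compound at a range of concentrations. Washed in cold HBSS and lysed 30 min in low-salt Tris pH 7.4 buffer with protease/phosphatase inhibitors and 1 μM TSA, then sonicated. LDS-denatured lysates run on 4–12% gradient gels. Probes: acetyl-H3, acetyl-H4, total H3, acetyl-α-tubulin, tubulin. HRP secondary, ECL read-out.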

ubiquitinated protein = test: Western blot of total ubiquitinated protein in MV4-11 cells; format: cell-based, human; conditions: within 3 hr
[1] = tested on: non-proliferating PBMC (no mitogen stimulation); test: Viability of resting PBMC; format: cell-based, human
[2] = tested on: acetylated histone H3 and H4; test: Western blot of acetylated histone H3/H4 in MV4-11 cells; format: cell-based, human
Outline: as §2

[3] = read-out: HDAC8 IC50, 12 point titration, trifluoroacetylated substrate
[4] = read-out: HDAC8 Ki, converted from IC50 using Cheng-Prusoff equation
[5] = read-out: HDAC10 IC50, 12 point titration, acetylated substrate
[6] = read-out: HDAC9 IC50, 12 point titration, trifluoroacetylated substrate
[7] = read-out: HDAC9 Ki, converted from IC50 using Cheng-Prusoff equation
[8] = read-out: HDAC5 IC50, 12 point titration, trifluoroacetylated substrate
[9] = read-out: HDAC5 Ki, converted from IC50 using Cheng-Prusoff equation

Chain of HDAC9 (Q9UKV0 whole entry): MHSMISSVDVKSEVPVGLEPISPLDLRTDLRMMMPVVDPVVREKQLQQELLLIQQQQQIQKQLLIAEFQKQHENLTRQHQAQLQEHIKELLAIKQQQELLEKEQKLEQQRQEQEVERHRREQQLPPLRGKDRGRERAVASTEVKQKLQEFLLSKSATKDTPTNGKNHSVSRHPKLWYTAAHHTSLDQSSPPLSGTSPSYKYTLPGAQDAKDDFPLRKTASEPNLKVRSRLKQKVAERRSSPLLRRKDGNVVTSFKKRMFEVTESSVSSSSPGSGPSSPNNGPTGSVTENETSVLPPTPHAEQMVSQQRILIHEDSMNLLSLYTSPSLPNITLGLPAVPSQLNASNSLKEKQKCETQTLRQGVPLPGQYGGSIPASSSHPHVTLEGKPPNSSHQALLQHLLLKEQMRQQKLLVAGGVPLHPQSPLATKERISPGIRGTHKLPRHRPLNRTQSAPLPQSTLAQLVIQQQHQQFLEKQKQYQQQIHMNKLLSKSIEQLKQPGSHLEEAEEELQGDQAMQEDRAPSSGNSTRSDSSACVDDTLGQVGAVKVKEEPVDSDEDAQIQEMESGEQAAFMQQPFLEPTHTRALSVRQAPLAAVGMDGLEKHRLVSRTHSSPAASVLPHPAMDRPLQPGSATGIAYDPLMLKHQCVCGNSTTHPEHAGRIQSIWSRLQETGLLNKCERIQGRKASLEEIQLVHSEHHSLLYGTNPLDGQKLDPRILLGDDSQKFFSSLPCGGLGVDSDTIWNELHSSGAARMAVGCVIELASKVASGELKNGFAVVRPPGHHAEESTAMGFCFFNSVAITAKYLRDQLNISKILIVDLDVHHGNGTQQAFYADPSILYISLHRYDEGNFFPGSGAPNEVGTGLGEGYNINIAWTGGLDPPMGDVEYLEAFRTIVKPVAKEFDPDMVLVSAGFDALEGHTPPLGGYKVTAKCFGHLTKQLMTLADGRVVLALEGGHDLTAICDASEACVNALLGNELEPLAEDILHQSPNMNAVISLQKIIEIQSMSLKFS
Chain of HDAC5 (Q9UQL6 whole entry): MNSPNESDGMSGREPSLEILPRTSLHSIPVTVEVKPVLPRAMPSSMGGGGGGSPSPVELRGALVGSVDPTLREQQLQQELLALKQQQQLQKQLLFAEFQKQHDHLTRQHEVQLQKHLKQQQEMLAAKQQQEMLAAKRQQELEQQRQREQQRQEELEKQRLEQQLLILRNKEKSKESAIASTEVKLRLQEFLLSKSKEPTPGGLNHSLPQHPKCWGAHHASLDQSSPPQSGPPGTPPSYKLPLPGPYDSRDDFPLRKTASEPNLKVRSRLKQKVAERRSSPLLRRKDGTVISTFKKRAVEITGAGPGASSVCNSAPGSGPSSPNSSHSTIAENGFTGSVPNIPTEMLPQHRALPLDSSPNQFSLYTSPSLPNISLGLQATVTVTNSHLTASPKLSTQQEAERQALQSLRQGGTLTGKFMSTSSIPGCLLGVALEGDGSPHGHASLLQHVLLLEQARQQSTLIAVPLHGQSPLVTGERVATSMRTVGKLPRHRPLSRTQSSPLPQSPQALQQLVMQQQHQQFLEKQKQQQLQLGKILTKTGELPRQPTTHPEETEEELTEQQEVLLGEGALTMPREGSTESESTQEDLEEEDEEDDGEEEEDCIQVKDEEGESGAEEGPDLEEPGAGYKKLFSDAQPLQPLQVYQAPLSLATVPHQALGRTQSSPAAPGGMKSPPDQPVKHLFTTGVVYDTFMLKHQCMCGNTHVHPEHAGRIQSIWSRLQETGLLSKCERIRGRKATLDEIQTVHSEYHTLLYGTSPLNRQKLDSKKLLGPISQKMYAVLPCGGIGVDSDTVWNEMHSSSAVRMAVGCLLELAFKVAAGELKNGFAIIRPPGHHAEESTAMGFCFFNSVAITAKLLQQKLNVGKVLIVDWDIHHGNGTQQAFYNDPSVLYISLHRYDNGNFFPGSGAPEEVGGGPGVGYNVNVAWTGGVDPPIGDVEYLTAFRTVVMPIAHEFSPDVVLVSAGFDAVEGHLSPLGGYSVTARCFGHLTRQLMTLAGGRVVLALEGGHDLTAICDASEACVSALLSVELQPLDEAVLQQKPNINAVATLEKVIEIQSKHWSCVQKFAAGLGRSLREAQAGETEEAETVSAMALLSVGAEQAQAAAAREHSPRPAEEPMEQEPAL

Compound | IC50 (HDAC8; [3]) | Ki (HDAC8; [4]) | IC50 (HDAC10; [5]) | IC50 (HDAC9; [6]) | Ki (HDAC9; [7]) | IC50 (HDAC5; [8]) | Ki (HDAC5; [9]) | IC50 (HDAC8) | IC50 (HDAC10) | Ki (HDAC10) | IC50 (HDAC9) | IC50 (HDAC5) | Ki (HDAC5) | other results
OC[C@H]1O[C@H]([S-])[C@H](O)[C@@H](O)[C@@H]1O.[Au+] [Aurothioglucose, 1-thio-D-glucopyronaose gold salt] | 1400 ± 300 nM | 1110 nM | 4900 ± 1500 nM | 2800 ± 100 nM | 1190 nM | 720 ± 500 nM | 390 nM |  |  |  |  |  |  | Ki (HDAC10; read-out: HDAC10 Ki, converted from IC50 using Cheng-Prusoff equation): 2160 nM
O=c1c2ccccc2[se]n1-c1ccccc1 [Ebselen, 2-phenyl-1,2-benzisoselenazol-3(2H)-one] |  |  |  |  |  |  |  | 350 ± 200 nM | 950 ± 400 nM | 420 nM | 970 ± 500 nM | 780 ± 100 nM | 420 nM | 
NC(N)=Nc1ccc2[nH]c3c(c2c1)C[C@@]1(O)[C@H]2Cc4ccc(O)c5c4[C@@]1(CCN2CC1CC1)[C@H]3O5 [GNTI, guanidinyl-naltrindole di-trifluoroacetate] | 2000 ± 400 nM | 1580 nM | > 180000 nM | 12300 ± 1700 nM | 5230 nM | 700 ± 100 nM | 380 nM |  |  |  |  |  |  | 
O=C1C(SCCO)=C(SCCO)C(=O)c2ccccc21 [NSC-95397, 2,3-bis[(2-Hydroxyethyl)thio]-1,4-naphthoquinone] |  |  |  |  |  |  |  | 1300 ± 100 nM | 14500 ± 1500 nM | 6400 nM | 4800 ± 1400 nM | 3100 ± 200 nM | 1680 nM | induction of acetylated tubulin (acetylated tubulin): induces hyperacetylated tubulin; Ki (HDAC8): 1030 nM; total ubiquitinated protein level (ubiquitinated protein): increase in total ubiquitinated protein level; Ki (HDAC9): 2040 nM; effect on resting (non-proliferating) PBMC viability [1]: inactive; effect on resting (non-proliferating) PBMC viability ([1]; listed as NSC): not affected; effect on acetylated histone H3/H4 levels [2]: without an increase in acetylated histone levels
COc1ccc2c(c1)CC[C@@H]1[C@@H]2CC[C@]2(C)[C@@H](NCCCCCCN3C(=O)C=CC3=O)CC[C@@H]12 [U-73122, 1-[6-[[(17beta)-3-methoxyestra-1,3,5([10])-trien-17-yl]amion]hexyl]-1H-pyrrole-2,5-dione] | 10900 ± 3100 nM | 8630 nM | > 100000 nM | 29800 ± 5600 nM | 12700 nM | 10500 ± 7400 nM | 5680 nM |  |  |  |  |  |  | 
